Assay results reported in ChEMBL document CHEMBL1144008, “Synthesis, nitric oxide release, and anti-leukemic activity of glutathione-activated nitric oxide prodrugs: Structural analogues of PABA/NO, an anti-cancer lead compound” (Bioorg Med Chem, 2008).
pIC50: −log10 of the molar value.

Assays:
[1] = Nitric oxide release at 100 to 150 nM in pH7.4 in presence of GSH; type: functional
Summary of the method: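 Performed in 0.1 M pH 7.4 phosphate buffer with 1 mM GSH, sparged with inert gas until detector baseline was steady. Prodrug stock injected to final 100–150 nM. NO release followed at 37 °C. Area under the release curve integrated to give mol NO released per mol compound.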

HL-60 = experiment: Antiproliferative activity against human HL60 cells by MTS assay; type: functional, cell-based
Summary of the method: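 HL-60 human myeloid leukemia cells grown in RPMI 1640 with 10% FBS, 37 °C, 5% CO2. Seeded 10,000 cells/100 µL; compounds (DMSO stocks serially diluted in PBS, final DMSO 0.5%) added 24 h after plating. Viable cells read by MTS after 3 days. IC50 from nonlinear fit of absorbance vs concentration to a Hill-slope equation.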

CC(=O)Nc1ccc(S(=O)(=O)Oc2cc(O/N=[N+](\[O-])N(C)C)c([N+](=O)[O-])cc2[N+](=O)[O-])cc1 gave an Activity [1] of 96% and a pIC50 (HL-60) of 5.41.

CNc1ccc(C(=O)Oc2cc(O/N=[N+](\[O-])N(C)C)c([N+](=O)[O-])cc2[N+](=O)[O-])cc1 gave an Activity [1] of 73% and a pIC50 (HL-60) of 5.41.

Work on CN(C(=O)c1ccccc1)c1cc(O/N=[N+](\[O-])N(C)C)c([N+](=O)[O-])cc1[N+](=O)[O-] yielded an Activity [1] of 99% and a pIC50 (HL-60) of 5.80.

Work on CC(=O)Nc1ccc(C(=O)Oc2cc(O/N=[N+](\[O-])N(C)C)c([N+](=O)[O-])cc2[N+](=O)[O-])cc1 yielded an Activity [1] of 20% and a pIC50 (HL-60) of 4.66.

Compound CCN(C(=O)c1ccccc1)c1cc(O/N=[N+](\[O-])N(C)C)c([N+](=O)[O-])cc1[N+](=O)[O-] has an Activity [1] of 100% and a pIC50 (HL-60) of 5.85.

For CC(C)Cc1ccc(C(C)C(=O)Oc2cc(O/N=[N+](\[O-])N(C)C)c([N+](=O)[O-])cc2[N+](=O)[O-])cc1 (stereo not given), the Activity [1] was 0% and the pIC50 (HL-60) was under 4.60.

For CC(=O)Oc1ccccc1C(=O)Oc1cc(O/N=[N+](\[O-])N(C)C)c([N+](=O)[O-])cc1[N+](=O)[O-], the Activity [1] was 7% and the pIC50 (HL-60) was under 4.60.

Compound CN(C)/[N+]([O-])=N/Oc1cc(OC(=O)c2cccnc2)c([N+](=O)[O-])cc1[N+](=O)[O-] has an Activity [1] of 4% and a pIC50 (HL-60) of under 4.60.

In the case of CN(C)/[N+]([O-])=N\Oc1cc(O)c([N+](=O)[O-])cc1[N+](=O)[O-], the Activity [1] was 0% and the pIC50 (HL-60) was under 4.60.

With CN(C)/[N+]([O-])=N/Oc1cc(Nc2ccc(CO)cc2)c([N+](=O)[O-])cc1[N+](=O)[O-] the Activity [1] was 100% and the pIC50 (HL-60) was 5.17.

CN(C)c1ccc(C(=O)Oc2cc(O/N=[N+](\[O-])N(C)C)c([N+](=O)[O-])cc2[N+](=O)[O-])cc1 showed an Activity [1] of 30% and a pIC50 (HL-60) of under 4.60.

CN(C)/[N+]([O-])=N/Oc1cc(OC(=O)c2ccc(N)cc2)c([N+](=O)[O-])cc1[N+](=O)[O-] showed an Activity [1] of 63% and a pIC50 (HL-60) of 4.89.

CC(=O)Nc1ccc(Oc2cc(O/N=[N+](\[O-])N(C)C)c([N+](=O)[O-])cc2[N+](=O)[O-])cc1 gave an Activity [1] of 93% and a pIC50 (HL-60) of 5.64.

COc1ccc2cc(C(C)C(=O)Oc3cc(O/N=[N+](\[O-])N(C)C)c([N+](=O)[O-])cc3[N+](=O)[O-])ccc2c1 (stereo not given) showed an Activity [1] of 5% and a pIC50 (HL-60) of under 4.60.

In the case of CN(C)/[N+]([O-])=N/Oc1cc(OC(=O)c2ccccc2)c([N+](=O)[O-])cc1[N+](=O)[O-], the Activity [1] was 15% and the pIC50 (HL-60) was under 4.60.
